An excerpt weighted towards active compounds, which were near 1.7% of everything screened.
NS3 helicase inh = blocks Hepatitis C virus NS3 helicase unwinding; NS3 helicase DNA unwinding, Cy5 molecular beacon fluorescence; actives 0.56% (n = 290,000); inhibition, % at 10.9 µM; AID 1800;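 active = inhibition above the mean of all tested compounds plus 3 SD, set per campaign, cut at about 35% in these data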
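Assay system – hepatitis C virus NS3 helicase domain fragment enzyme · Buffer or medium – MOPS pH 6.5, MgCl2, DTT, Tween20, BSA · Reagent – Cy5/quencher beacon DNA duplex and ATP to start · Compound – single 10.9 µM dose · Timing – 1 h at 25 °C · Technique – Cy5 beacon fluorescence read at start and 1 h · Measure – % inhibition of unwinding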
core dimer inh = blocks dimerization of HCV core protein; TR-FRET GST/Flag-core106 dimerization, 1536-well; inhibition, % at 5 µM; actives 0.33% (n = 300,000); AID 1899;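 active = inhibition above the mean of all tested compounds plus 3 SD, set per screening campaign, cut at about 45% in these data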
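System: GST/Flag-tagged HCV core106 proteins. Incubation: compound-protein-antibody incubation 4 h at 22.5 °C. Technique: HTRF with 340 nm excitation, 617/671 nm emission. Medium: KF-containing HEPES buffer, pH 7.45, DTT, CHAPS, BSA. Read-out: inhibition (%) from 671 over 617 nm ratio. Also added: Eu(K)-anti-GST 90 ng/mL plus XL665-anti-Flag 1 µg/mL.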
ZTA counter = blocks Epstein-Barr virus ZTA, an EBNA-1 counter-screen. P03206. ZTA-DNA binding, fluorescence polarization. inhibition, % at 11 µM. actives 0.15% (n = 320,000). AID 2234; in the data active = inhibition above about 33%
Target sequence (P03206 whole entry, looked up): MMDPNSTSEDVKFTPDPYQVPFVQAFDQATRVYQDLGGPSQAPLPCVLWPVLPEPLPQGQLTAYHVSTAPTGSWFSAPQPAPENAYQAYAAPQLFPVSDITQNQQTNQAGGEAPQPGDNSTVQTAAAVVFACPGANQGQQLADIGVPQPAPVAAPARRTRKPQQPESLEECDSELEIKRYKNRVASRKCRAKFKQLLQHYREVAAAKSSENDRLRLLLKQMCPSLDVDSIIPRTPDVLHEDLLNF
MEX-5 binding = C. elegans MEX-5 TCR-2 RNA binding activity. Q9XUB2. MEX-5/FITC-TCR2 RNA binding, fluorescence polarization; active compounds read low. activity score (negative = inhibition of binding), % at 10 µM. actives 0.38% (n = 300,000). AID 1832;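 active = inhibition past about -25% in most replicates, and total fluorescence under double the plate's negative control median, limit read from the data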
EBV gp42 inh = inhibitors of Epstein-Barr virus glycoprotein 42; Q1HVG2; Fluorescence polarization binding assay, mP read-out; inhibition, % (tested at 21.74 µM); actives 0.42% (n = 220,000); AID 1085; in the data active = inhibition above about 50%
Target sequence (Q1HVG2 whole entry, looked up): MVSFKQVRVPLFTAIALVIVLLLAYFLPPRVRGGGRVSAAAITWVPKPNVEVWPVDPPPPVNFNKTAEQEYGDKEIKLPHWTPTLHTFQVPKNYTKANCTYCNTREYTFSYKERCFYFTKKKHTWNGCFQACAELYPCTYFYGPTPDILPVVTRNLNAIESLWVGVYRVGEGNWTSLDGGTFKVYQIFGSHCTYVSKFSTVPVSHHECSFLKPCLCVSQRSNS
EBNA-1 inhibitor = blocks EBNA-1 binding to DNA; EBNA-1 DNA binding, fluorescence polarization; inhibition, % at 14.8 µM; actives 0.34% (n = 300,000); AID 1950; in the data active = inhibition above about 28%
NS3 helicase cf = HCV NS3 helicase inhibition, confirmation assay; actives 31% (n = 1,600); NS3 helicase DNA unwinding, Cy5 molecular beacon fluorescence; inhibition, % at 10.9 µM; AID 1943; shares compounds with NS3 helicase inh;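 active = inhibition above the mean of all tested compounds plus 3 SD, cutoff set per campaign, cut at about 36% in these data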
FID counter trip = intercalator displacement, NS3 helicase counter-screen; inhibition, % at 7.9 µM; shares compounds with NS3 helicase inh; DNA fluorescent intercalator displacement, fluorescence; actives 4% (n = 1,600); in the data active = inhibition above about 37%;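 also: higher means more displacement of ethidium bromide from the DNA hairpin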
FID counter DR = DNA intercalator displacement in dose response. IC50, µM. shares compounds with NS3 helicase inh. 120 tested, under 10 active. fluorescent intercalator displacement from DNA, fluorescence; call rule not given here
A number is an active result; n = inactive; x = no result given.

SMILES | NS3 helicase inh | core dimer inh | ZTA counter | MEX-5 binding | EBV gp42 inh | EBNA-1 inhibitor | NS3 helicase cf | FID counter trip | others
COc1ccc(C2C(C(C)=O)=C(O)C(=O)N2CCCn2ccnc2)cc1OC (stereo unspecified) | x | n | n | n | x | n | x | x
CC(C)(C)Sc1ccc([N+](=O)[O-])cc1C(=O)Nc1ccncc1 | n | n | n | n | n | n | x | x
COc1ccc(C(=O)Nc2ccc(Cl)c(S(=O)(=O)Nc3ccccc3OC)c2)cc1 | n | n | n | n | n | n | x | x
Cc1c(Br)cc(C(=O)O)c(C)c1C | n | n | n | n | n | n | x | x
CC[C@H](C)[C@@H](C(=O)NCCCCCCCCCCC(=O)N1CCNCC1)n1cc(CCCCCN)nn1 | x | n | n | x | x | n | x | x
O=c1cc(CSc2ccc(Cl)cc2)[nH]c2[nH]n(-c3ccccc3)c(=O)c12 | 40.3 | n | n | n | n | n | 52.9 | n | FID counter DR=n
CCCN(CC(=O)Nc1ccccc1OC)C(=O)c1cc(-c2ccccc2)nn1-c1ccccc1 | x | x | n | x | x | x | x | x
COc1ccc(-c2c(C#N)c(SCC(=O)c3cc4ccccc4oc3=O)nc(C)c2C(=O)Nc2ccccc2)cc1 | 52.4 | n | n | n | n | n | n | n
Cc1ccccc1Nc1nnc(SCc2nc3ccccc3c(=O)[nH]2)s1 | n | n | n | n | n | n | x | x
CCc1nnc(NC(=O)c2cc(Cl)ccn2)s1 | n | n | n | n | x | n | x | x
CC(=O)c1ccccc1NC(=O)CN1C(=O)CS/C1=C\c1nc(-c2ccc(C)cc2)cs1 | 36.7 | n | n | n | n | n | n | n
CCCN1CCc2c(sc3nc(SCC)n(-c4ccc(OC)cc4)c(=O)c23)C1 | n | x | x | n | x | x | x | x
Cc1c(C(=O)NNC(=S)Nc2ccc(S(N)(=O)=O)cc2)oc2ccccc12 | 38.3 | n | n | n | x | n | n | n
Cc1cc(N2C(=O)C(=O)/C(=C(/O)c3ccc(F)cc3)C2c2ccc(Cl)cc2)no1 (stereo unspecified) | 43.0 | n | n | n | n | n | 67.8 | n
Cn1c(=S)[nH]c2sc3c(c2c1=O)CCC(C(C)(C)C)C3 (stereo unspecified) | 43.1 | n | n | n | x | n | n | n
CCn1nc(C)c(CN2CCC(C(=O)Nc3cccc(-c4cccc(Cl)c4)c3)CC2)c1C | n | n | n | x | x | n | x | x
O=C(NCC(c1ccco1)N1CCCCC1)c1cccnc1 (stereo unspecified) | x | x | n | x | x | x | x | x
CC(=O)OCCc1[nH]c2ccccc2c1C | 52.4 | n | n | n | x | n | n | n
COc1cc(NC(=O)c2cccs2)c(OC)cc1NC(=O)Nc1ccc(F)cc1 | n | x | x | n | x | x | x | x
COC(=O)C1=C(O)/C(=C\c2ccc(CNS(=O)(=O)c3ccc(Cl)cc3)o2)N=C1C | 40.1 | n | n | n | n | n | n | n
Cc1ccc(C(=O)OC(C)C(=O)N(C)C2CCCCC2)cc1S(=O)(=O)N1CCCCC1 (stereo unspecified) | x | x | n | x | x | x | x | x
COc1ccc(C(=O)Oc2ccc(N(C)S(=O)(=O)c3ccccc3)cc2)cc1[N+](=O)[O-] | n | n | n | n | x | n | x | x
Cc1cc(C)cc(OCCn2nnc3ccccc32)c1 | n | n | n | n | x | n | x | x
O=C(Nc1ccc2oc(-c3ccccc3)nc2c1)c1ccc2c(c1)OCCO2 | n | n | n | n | n | n | x | x
CC(=O)c1ccc(N2CCN(C(=O)c3cccs3)C(C)C2)c(F)c1 (stereo unspecified) | n | n | n | n | x | n | x | x
CCC(C(=O)O)n1nnc(-c2ccc(-c3ccc(OC)cc3)cc2)n1 (stereo unspecified) | 39.2 | n | n | n | n | n | 61.6 | n | FID counter DR=n
Oc1ccc(/C=N/N(Cc2ccccc2)c2ccccc2)c(O)c1O | 71.3 | x | x | n | n | x | n | n

Bioassay records deposited in PubChem by several laboratories.
